Experimental data taken from ChEMBL document CHEMBL1130162, “Structure-activity relationships of cysteine-lacking pentapeptide derivatives that inhibit ras farnesyltransferase” (J Med Chem, 1997).

Key:
[1] = biological target: T1, Protein farnesyltransferase (Rattus norvegicus, UniProt Q02293+Q04631); experiment: Inhibitory concentration against rat brain farnesyltransferase
Summary of the method: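 Rat brain FTase (40-fold purified), pH 7.4, in 30 mM potassium phosphate, 5 mM phosphate plus 50 mM Hepes, or 50 mM Hepes. Buffer also held 7 mM DTT, 1.2 mM MgCl2 and protease inhibitors. Final substrates were 0.12 μM [1-3H]FPP and 0.1 μM biotinyl-aminoheptanoyl-TKCVIM, with inhibitor varied from DMSO stock. Reaction ran 30 min at 37 °C, was stopped with streptavidin beads, and was counted by scintillation proximity. Generally n = 2.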

[2] = biological target: T1, Protein farnesyltransferase; experiment: Inhibition of rat brain farnesyltransferase in 50 mM HEPES buffer
Summary of the method: (§1)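 40-fold purified rat brain FTase at pH 7.4 with 1.2 mM MgCl2, leupeptin, pepstatin and PMSF. Substrates: [1-3H]farnesyl pyrophosphate (0.12 μM final) and biotinyl-aminoheptanoyl-TKCVIM peptide (0.1 μM final). Compounds were serially diluted from DMSO and incubated 30 min at 37 °C. Stopped with streptavidin beads in acidic Mg acetate/BSA and scintillation counted.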

[3] = biological target: T1, Protein farnesyltransferase; experiment: Inhibition of rat brain farnesyltransferase in 30 mM potassium phosphate buffer; summary of the method: as §1
[4] = biological target: T1, Protein farnesyltransferase; experiment: Inhibition of rat brain farnesyltransferase in 5 mM potassium phosphate and 50 mM HEPES buffer; summary of the method: as §1
[5] = biological target: Protein farnesyltransferase (Homo sapiens, UniProt P49354+P49356); experiment: Inhibition of human farnesyltransferase; type: protein-complex assay
[6] = biological target: geranylgeranyltransferase type-I (Rattus norvegicus, UniProt P53610+Q04631); experiment: Inhibition of rat brain Geranylgeranyl transferase type I; conditions: in the assay text read “rat” for “rat brain”
Summary of the method: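 Rat GGTase-I expressed in Sf9 cells, assayed like the FTase test. Substrates were geranylgeranyl pyrophosphate and biotinyl-aminoheptanoyl-Thr-Lys-Cys-Val-Ile-Leu, with inhibitor varied from DMSO stock. Incubation at 37 °C. Streptavidin bead capture with radioactivity count as the read-out.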

Compound	IC50 [1] [µM]	IC50 [2] [µM]	IC50 [3] [µM]	IC50 [4] [µM]	also measured
C[C@H](NC(=O)[C@@H](Cc1c[nH]c2ccccc12)NC(=O)[C@@H](COCc1ccccc1)NC(=O)[C@H](CC(=O)O)NC(=O)[C@@H](Cc1c[nH]cn1)NC(=O)OCc1ccccc1)C(N)=O	0.038				
C[C@H](NC(=O)[C@@H](Cc1c[nH]c2ccccc12)NC(=O)[C@@H](COCc1ccccc1)NC(=O)[C@H](CS)NC(=O)[C@@H](Cc1c[nH]cn1)NC(=O)OCc1ccccc1)C(N)=O	4.9				
C[C@H](NC(=O)[C@@H](Cc1c[nH]c2ccccc12)NC(=O)[C@@H](COCc1ccccc1)NC(=O)[C@@H](Cc1ccc(OCc2ccccc2)cc1)NC(=O)[C@@H](Cc1cnc[nH]1)NC(=O)OCc1ccccc1)C(=O)NN	0.064				
C[C@H](NC(=O)[C@@H](Cc1c[nH]c2ccccc12)NC(=O)[C@@H](COCc1ccccc1)NC(=O)[C@@H](Cc1ccc(OCc2ccccc2)cc1)NC(=O)C(CS)NC(=O)OCc1ccccc1)C(N)=O (stereo partly specified)	0.17				
CCOP(=O)(Cc1ccc(CC(NC(=O)[C@@H](Cc2cnc[nH]2)NC(=O)OCc2ccccc2)C(=O)N[C@H](COCc2ccccc2)C(=O)N[C@H](Cc2c[nH]c3ccccc23)C(=O)N[C@@H](C)C(N)=O)cc1)OCC (stereo partly specified)		0.075	0.025	0.049	
C[C@H](NC(=O)[C@@H](Cc1c[nH]c2ccccc12)NC(=O)[C@@H](COP(=O)(O)O)NC(=O)[C@@H](Cc1ccc(OCc2ccccc2)cc1)NC(=O)[C@@H](Cc1cnc[nH]1)NC(=O)OCc1ccccc1)C(N)=O		0.66	0.24	0.36	
C[C@H](NC(=O)[C@@H](Cc1c[nH]c2ccccc12)NC(=O)[C@@H](COCc1ccccc1)NC(=O)[C@@H](Cc1ccc(OP(=O)(O)O)cc1)NC(=O)[C@@H](Cc1c[nH]cn1)NC(=O)OCc1ccccc1)C(N)=O		0.006	0.013	0.009	
C[C@H](NC(=O)[C@@H](Cc1c[nH]c2ccccc12)NC(=O)[C@@H](CO)NC(=O)[C@@H](Cc1ccc(OCc2ccccc2)cc1)NC(=O)[C@@H](Cc1cnc[nH]1)NC(=O)OCc1ccccc1)C(N)=O	1.8				
CC(NC(=O)OCc1ccccc1)C(=O)N[C@H](Cc1ccc(OCc2ccccc2)cc1)C(=O)N[C@H](COCc1ccccc1)C(=O)N[C@H](Cc1c[nH]c2ccccc12)C(=O)N[C@@H](C)C(N)=O (stereo partly specified)	> 20				
C[C@H](NC(=O)[C@@H](Cc1c[nH]c2ccccc12)NC(=O)[C@@H](COCc1ccccc1)NC(=O)C(Cc1ccc(CP(=O)(O)O)cc1)NC(=O)[C@@H](Cc1cnc[nH]1)NC(=O)OCc1ccccc1)C(N)=O (stereo partly specified)		0.19	0.2	0.28	
C[C@@H](NC(=O)[C@H](Cc1c[nH]c2ccccc12)NC(=O)[C@H](COCc1ccccc1)NC(=O)[C@H](Cc1ccccc1)NC(=O)[C@H](Cc1c[nH]cn1)NC(=O)OCc1ccccc1)C(N)=O (single isomer, unassigned)	0.009				
C[C@@H](NC(=O)[C@H](Cc1c[nH]c2ccccc12)NC(=O)[C@H](COCc1ccccc1)NC(=O)[C@H](Cc1ccc(O)cc1)NC(=O)[C@H](Cc1c[nH]cn1)NC(=O)OCc1ccccc1)C(N)=O (single isomer, unassigned)	0.035	0.51	0.035	0.102	
C[C@@H](NC(=O)[C@H](Cc1c[nH]c2ccccc12)NC(=O)[C@H](COCc1ccccc1)NC(=O)[C@H](Cc1ccc(OCc2ccccc2)cc1)NC(=O)[C@H](Cc1c[nH]cn1)NC(=O)OCc1ccccc1)C(N)=O (single isomer, unassigned)	0.02	1.6	0.02	0.076	IC50 [5]: 0.01 µM; IC50 [6]: 1.25 µM
C[C@@H](NC(=O)[C@H](Cc1c[nH]c2ccccc12)NC(=O)[C@H](COCc1ccccc1)NC(=O)[C@@H](Cc1ccc(O)cc1)NC(=O)[C@H](Cc1cnc[nH]1)NC(=O)OCc1ccccc1)C(N)=O (stereo in doubt)	0.17				
C[C@@H](NC(=O)[C@H](Cc1c[nH]c2ccccc12)NC(=O)[C@H](COCc1ccccc1)NC(=O)[C@@H](Cc1ccccc1)NC(=O)[C@H](Cc1cnc[nH]1)NC(=O)OCc1ccccc1)C(N)=O (stereo in doubt)	0.079				
